# Test system: HEK-293T
# Test: Multiplex assay against HEK293T;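 on Population Tubulin-Different-Phenotype (%): share of the cells with healthy nuclei that show this phenotype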
# Format: toxicity, cell-based
# Conditions: human
# How it was run: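 Cells were classed with CellPathfinder machine-learning gating, first as Hoechst high-intensity objects or normal cells, then (normal cells) as healthy, pyknosed or fragmented nuclei, and finally (pyknosed cells) as mitotic or apoptotic. Staining of live cells at seeding used Hoechst33342, BioTracker Green Microtubule Cytoskeleton Dye, MitoTracker Red and Annexin V Alexa Fluor 680, with imaging on a CQ1 microscope at 37°C and 5% CO2 after compound addition. Tubulin, mitochondrial-mass and membrane-permeability phenotypes are per cents of healthy-nucleus cells.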
# [1] = 12 h, 1 µM, compound concentration 1 uM, replicate 1
# [2] = 12 h, 1 µM, compound concentration 1 uM, replicate 2
# [3] = 12 h, 10 µM, compound concentration 10 uM, replicate 1
# [4] = 12 h, 10 µM, compound concentration 10 uM, replicate 2
# [5] = 24 h, 1 µM, compound concentration 1 uM, replicate 1
# [6] = 24 h, 1 µM, compound concentration 1 uM, replicate 2
# [7] = 24 h, 10 µM, compound concentration 10 uM, replicate 1
# [8] = 24 h, 10 µM, compound concentration 10 uM, replicate 2
# [9] = 48 h, 1 µM, compound concentration 1 uM, replicate 1
# [10] = 48 h, 1 µM, compound concentration 1 uM, replicate 2
# [11] = 48 h, 10 µM, compound concentration 10 uM, replicate 1
# [12] = 48 h, 10 µM, compound concentration 10 uM, replicate 2
structure (smiles),measurement,setting,value
CCc1ccc(OCc2ccccc2C(=O)Nc2ccc3nc(C)cc(N)c3c2)cc1.Cl,Population Apoptotic (%),[1],84%
same,Population Fragmented Nuclei (%),[1],28%
same,Population Healthy Nuclei (%),[1],7%
same,Population Hoechst High Intensity Objects (%),[1],18%
same,Population Membrane Permeable-Phenotype (%),[1],33%
same,Population Mitochondria Different-Phenotype (%),[1],100%
same,Population Mitotic Cells (%),[1],15%
same,Population Normal (%),[1],81%
same,Population Pyknosed Nuclei (%),[1],64%
same,Population Tubulin-Different-Phenotype (%),[1],66%
same,Total Cell Count,[1],156
same,Population Apoptotic (%),[2],73%
same,Population Fragmented Nuclei (%),[2],8%
same,Population Healthy Nuclei (%),[2],12%
same,Population Hoechst High Intensity Objects (%),[2],14%
same,Population Membrane Permeable-Phenotype (%),[2],0%
same,Population Mitochondria Different-Phenotype (%),[2],93%
same,Population Mitotic Cells (%),[2],26%
same,Population Normal (%),[2],85%
same,Population Pyknosed Nuclei (%),[2],79%
same,Population Tubulin-Different-Phenotype (%),[2],73%
same,Total Cell Count,[2],146
same,Population Apoptotic (%),[3],50%
same,Population Fragmented Nuclei (%),[3],19%
same,Population Healthy Nuclei (%),[3],0%
same,Population Hoechst High Intensity Objects (%),[3],24%
same,Population Membrane Permeable-Phenotype (%),[3],0%
same,Population Mitochondria Different-Phenotype (%),[3],0%
same,Population Mitotic Cells (%),[3],50%
same,Population Normal (%),[3],75%
same,Population Pyknosed Nuclei (%),[3],80%
same,Population Tubulin-Different-Phenotype (%),[3],0%
same,Total Cell Count,[3],144
same,Population Apoptotic (%),[4],62%
same,Population Fragmented Nuclei (%),[4],18%
same,Population Healthy Nuclei (%),[4],30%
same,Population Hoechst High Intensity Objects (%),[4],35%
same,Population Membrane Permeable-Phenotype (%),[4],11%
same,Population Mitochondria Different-Phenotype (%),[4],8%
same,Population Mitotic Cells (%),[4],37%
same,Population Normal (%),[4],64%
same,Population Pyknosed Nuclei (%),[4],51%
same,Population Tubulin-Different-Phenotype (%),[4],41%
same,Total Cell Count,[4],175
same,Population Apoptotic (%),[5],85%
same,Population Fragmented Nuclei (%),[5],18%
same,Population Hoechst High Intensity Objects (%),[5],19%
same,Population Mitochondria Different-Phenotype (%),[5],90%
same,Population Mitotic Cells (%),[5],14%
same,Population Normal (%),[5],80%
same,Population Pyknosed Nuclei (%),[5],72%
same,Population Tubulin-Different-Phenotype (%),[5],81%
same,Total Cell Count,[5],152
same,Population Apoptotic (%),[6],80%
same,Population Fragmented Nuclei (%),[6],10%
same,Population Healthy Nuclei (%),[6],9%
same,Population Hoechst High Intensity Objects (%),[6],15%
same,Population Membrane Permeable-Phenotype (%),[6],0%
same,Population Mitochondria Different-Phenotype (%),[6],100%
same,Population Mitotic Cells (%),[6],20%
same,Population Normal (%),[6],84%
same,Population Pyknosed Nuclei (%),[6],79%
same,Population Tubulin-Different-Phenotype (%),[6],100%
same,Total Cell Count,[6],141
same,Population Apoptotic (%),[7],44%
same,Population Fragmented Nuclei (%),[7],20%
same,Population Healthy Nuclei (%),[7],0%
same,Population Hoechst High Intensity Objects (%),[7],22%
same,Population Membrane Permeable-Phenotype (%),[7],0%
same,Population Mitochondria Different-Phenotype (%),[7],100%
same,Population Mitotic Cells (%),[7],55%
same,Population Normal (%),[7],77%
same,Population Pyknosed Nuclei (%),[7],79%
same,Total Cell Count,[7],135
same,Population Apoptotic (%),[8],42%
same,Population Fragmented Nuclei (%),[8],28%
same,Population Healthy Nuclei (%),[8],21%
same,Population Hoechst High Intensity Objects (%),[8],26%
same,Population Membrane Permeable-Phenotype (%),[8],18%
same,Population Mitochondria Different-Phenotype (%),[8],18%
same,Population Mitotic Cells (%),[8],57%
same,Population Normal (%),[8],73%
same,Population Pyknosed Nuclei (%),[8],50%
same,Population Tubulin-Different-Phenotype (%),[8],100%
same,Total Cell Count,[8],103
same,Population Apoptotic (%),[9],85%
same,Population Fragmented Nuclei (%),[9],26%
same,Population Healthy Nuclei (%),[9],2%
same,Population Hoechst High Intensity Objects (%),[9],22%
same,Population Mitochondria Different-Phenotype (%),[9],66%
same,Population Mitotic Cells (%),[9],14%
same,Population Normal (%),[9],77%
same,Population Pyknosed Nuclei (%),[9],70%
same,Population Tubulin-Different-Phenotype (%),[9],66%
same,Total Cell Count,[9],155
same,Population Apoptotic (%),[10],92%
same,Population Fragmented Nuclei (%),[10],14%
same,Population Healthy Nuclei (%),[10],11%
same,Population Hoechst High Intensity Objects (%),[10],11%
same,Population Membrane Permeable-Phenotype (%),[10],0%
same,Population Mitochondria Different-Phenotype (%),[10],84%
same,Population Mitotic Cells (%),[10],7%
same,Population Normal (%),[10],88%
same,Population Pyknosed Nuclei (%),[10],73%
same,Population Tubulin-Different-Phenotype (%),[10],84%
same,Total Cell Count,[10],124
same,Population Apoptotic (%),[11],49%
same,Population Fragmented Nuclei (%),[11],20%
same,Population Healthy Nuclei (%),[11],0%
same,Population Hoechst High Intensity Objects (%),[11],22%
same,Population Membrane Permeable-Phenotype (%),[11],0%
same,Population Mitochondria Different-Phenotype (%),[11],0%
same,Population Mitotic Cells (%),[11],50%
same,Population Normal (%),[11],77%
same,Population Pyknosed Nuclei (%),[11],79%
same,Population Tubulin-Different-Phenotype (%),[11],0%
same,Total Cell Count,[11],132
same,Population Apoptotic (%),[12],33%
same,Population Fragmented Nuclei (%),[12],31%
same,Population Healthy Nuclei (%),[12],50%
same,Population Hoechst High Intensity Objects (%),[12],40%
same,Population Membrane Permeable-Phenotype (%),[12],13%
same,Population Mitochondria Different-Phenotype (%),[12],28%
same,Population Mitotic Cells (%),[12],66%
same,Population Normal (%),[12],59%
same,Population Pyknosed Nuclei (%),[12],17%
same,Population Tubulin-Different-Phenotype (%),[12],64%
same,Total Cell Count,[12],176

# Reference: ChEMBL document CHEMBL4689842, “EUbOPEN Chemogenomics Library wave 1” (2021)
